Reference: ChEMBL document CHEMBL1154743, “A novel potent nicotinamide phosphoribosyltransferase inhibitor synthesized via click chemistry” (J Med Chem, 2010)
The source made the active and inactive calls. The rule behind the calls is not given here.

Tests used:
[1] = system: SH-SY5Y; assay: Cytotoxicity against human SH-SY5Y cells assessed as reduction of total cellular NAD(P) level at 300 nM relative to control; format: functional; design: scale not given: the % may be the effect or the level left
How it was run: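 Total cellular NAD levels in SH-SY5Y cells screened at a single fixed concentration of 300 nM. Expressed relative to control, n = 10.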

[2] = system: SH-SY5Y; assay: Cytotoxicity against human SH-SY5Y cells assessed as reduction of total cellular NAD(P) level at 1 uM relative to control; format: functional; design: scale not given: the % may be the effect or the level left
[3] = system: SH-SY5Y; assay: Cytotoxicity against human SH-SY5Y cells assessed as reduction of total cellular NAD(P) level; format: functional, cell-based
[4] = system: SH-SY5Y; assay: Induction of autophagy in human SH-SY5Y cells assessed as LC3/phosphotidylethanolamine coupling after 40 hrs by Western blot analysis; format: functional, cell-based
How it was run: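 Western blot of LC3-I and LC3-II, with tubulin as reference, in untreated and treated cells exposed to 10 nM compound. Six independent experiments were run, using two LC3 antibodies from different sources.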

[5] = system: SH-SY5Y; assay: Cytotoxicity against human SH-SY5Y cells assessed as cell viability after 48 hrs by MTT assay; format: functional, cell-based
How it was run: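 SH-SY5Y cells incubated with compound for 48 h and viability measured by MTT. Values are mean ± SEM of 8-12 determinations.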

[6] = system: SH-SY5Y; assay: Cytotoxicity against human SH-SY5Y cells assessed as cell viability after 48 hrs by MTT assay relative to control in presence of nicotinamide; format: functional

| Compound | Activity [1] [%] | Activity [2] [%] | IC50 [3] [nM] | Activity [4] | IC50 [5] [nM] | Activity [6] [%] |
| --- | --- | --- | --- | --- | --- | --- |
| O=C(CCCCCCn1cc(-c2cccnc2)nn1)NCC(c1ccccc1)c1ccccc1 | 83.8 | 16.8 |  |  |  |  |
| O=C(CCCCCCCn1cc(-c2cccnc2)nn1)Oc1ccccc1-c1ccccc1 | 74.7 |  |  |  |  |  |
| N#CCCCc1cn(-c2ccncc2)nn1 | 87.8 | 31 |  |  |  |  |
| O=C(/C=C/c1cccnc1)NCCCCC1CCN(C(=O)c2ccccc2)CC1 [DAPORINAD] |  |  | 0.5 | Active | 1.7 |  |
| O=C(CCCCCCCn1cc(-c2cccnc2)nn1)NCC(c1ccccc1)c1ccccc1 | 11 | 23 | 49.2 |  | 97 |  |
| O=C(CCCCCCn1cc(-c2cccnc2)nn1)Nc1ccccc1-c1ccccc1 | 88.2 | 26.2 |  |  | 56 |  |
| O=C(CCCCCCCCn1cc(-c2cccnc2)nn1)Nc1ccccc1Cc1ccccc1 | 74.7 | 13.1 |  |  | 82 |  |
| O=C(CCCCCCn1cc(-c2cccnc2)nn1)Nc1ccccc1Cc1ccccc1 | 86.1 | 28 |  |  |  |  |
| O=C(CCCCCCCCn1cc(-c2cccnc2)nn1)NCC(c1ccccc1)c1ccccc1 | 77.3 | 32.3 |  |  | 157 |  |
| O=C(CCCCCCCn1cc(-c2cccnc2)nn1)n1c2ccccc2c2ccccc21 | 12 |  | 17.1 |  | 37.4 |  |
| O=C(CCCCCCCn1cc(-c2cccnc2)nn1)Nc1ccccc1Oc1ccccc1 | 87.9 | 17.7 |  |  | 37 |  |
| O=C(CCCCCCn1cc(-c2cccnc2)nn1)Nc1ccccc1Cl | 79.5 |  |  |  | 205 |  |
| O=C(CCCCCCn1cc(-c2cccnc2)nn1)Nc1ccccc1Oc1ccccc1 | 81.3 | 24.7 |  |  | 120 |  |
| COc1ccccc1NC(=O)CCCCCCn1cc(-c2cccnc2)nn1 | 87.9 |  |  |  |  |  |
| O=C(CCCCCCCn1cc(-c2cccnc2)nn1)Nc1ccccc1Cc1ccccc1 | 75.2 | 30 |  |  | 72 |  |
| O=C(CCCCCCCCn1cc(-c2cccnc2)nn1)Nc1ccccc1Oc1ccccc1 | 79.5 | 22.6 |  |  | 78 |  |
| NC(=O)c1cccnc1 [NIACINAMIDE] |  |  |  |  |  | 31 |
| O=C(CCCCCCCCn1cc(-c2cccnc2)nn1)Nc1ccccc1-c1ccccc1 | 35.6 | 13 | 84.4 |  | 14.6 |  |
